From PubChem BioAssay
CHOP inh: inhibitors of CHOP induction in ER stress response. CHO-K1 CHOP-promoter luciferase, tunicamycin-induced, 15-18 h. inhibition, % at 10 µM. actives 3.8% (n = 220,000). AID 2732;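 active = compounds that reduced the stress-induced luciferase reporter signal by more than about 70% of percent inhibition, limit read from the data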;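 also: 0% = tunicamycin plus vehicle and 100% = wells without tunicamycin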
ANO1 block: mouse TMEM16A channel inhibition, primary screen; HEK293 TMEM16A/YFP iodide influx fluorescence, ionomycin; normalized B-score (activity score, 25-100; higher = stronger inhibition) at 10 µM; actives 1.2% (n = 310,000);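 active = ratio plate-corrected score three or more library SD toward inhibition, starting fluorescence score within five deviations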;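 also: score derived from kinetic fluorescence span divided by baseline fluorescence per well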
Hep lipid drop: modulators of hepatic lipid droplet formation | actives 0.4% (n = 240,000) | AML12 mouse hepatocytes, oleate lipid droplets, BODIPY imaging | inhibition, % at 6.5 µM;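 active = lipid droplet intensity inhibited by at least 50%, with more than 500 cells counted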
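Test system: AML12 mouse liver cells; schedule: overnight exposure; technique: high-content imaging of BODIPY-stained droplets and DAPI nuclei; read-out: % inhibition of corrected integrated BODIPY droplet signal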
TMEM16A act: activates or potentiates the mouse TMEM16A chloride channel; B-score at 10 µM; HEK293 TMEM16A/YFP-H148Q/I152L, iodide quench fluorescence; stronger effect = lower value; actives 0.3% (n = 340,000);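 active = fluorescence-ratio B-score plate-corrected deviation score at least 3 library SD below zero, with starting fluorescence score within 5 deviations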;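 also: channel opened by trigger with iodide after compound preincubation; score built on the fluorescence ratio of max minus min over baseline; more negative score means more quench and so TMEM16A activation or potentiation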
UPR CHOP act: apoptotic UPR (CHOP) activation. CHO-CHOP luciferase reporter, luminescence; percent of tunicamycin response over DMSO baseline. activation, % at 10 µM. actives 0.34% (n = 330,000). AID 449763;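 active = at 10 µM dose, activation of 40% or more, normalized to positive control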;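 also: 100% = tunicamycin at 10 µg/mL and 0% = DMSO alone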
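Dosing – one dose, 10 µM in 0.5% DMSO · System – CHO-CHOP cells, stable luciferase reporter of PERK-eIF2a-CHOP signalling · Input – 500 cells/well · Control set – tunicamycin 10 µg/mL final as positive, DMSO-only wells as negative · Timing – 6 h compound treatment, 37 °C · Measure – % activation vs tunicamycin · Technique – luminescence read with Steady-Glo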
XBP1 UPR activ: activators of adaptive arm of unfolded protein response (XBP1) | actives 0.33% (n = 330,000) | AID 463104 | activation, % at 20 µM | CHO-XBP1 luciferase reporter, IRE1-XBP1 UPR activation, luminescence; percent of tunicamycin response, DMSO as zero;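 active = versus positive control, 20 µM dose yields 30% or more activation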;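 also: 100% = tunicamycin at 10 µg/mL and 0% = DMSO only wells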
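Material – CHO cell line with stable XBP1 luciferase reporter · Buffer or medium – F12 plus 10% FBS · Compound – single point, 20 µM final compound, 1% DMSO · Schedule – 16-18 h cell attachment at 37 °C, then 6 h compound exposure · Signal – Steady-Glo luminescence read · Benchmarks – high control tunicamycin 10 µg/mL final, low control DMSO vehicle only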
CHOP inh conf: confirmation of CHOP induction inhibitors; shares compounds with CHOP inh; CHO-CHOP promoter luciferase reporter, tunicamycin-induced, luminescence; inhibition, % at 10 µM; actives 45% (n = 2,100);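 active = mean of three repeat readings of reporter signal inhibition above a set limit, cut at about 70% in these data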;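 also: 0% = tunicamycin plus vehicle and 100% = wells lacking tunicamycin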
UPR CHOP confirm: confirmation of apoptotic unfolded protein response (CHOP) activators. shares compounds with UPR CHOP act. CHO-CHOP cells, CHOP-luciferase reporter luminescence; percent of tunicamycin response, DMSO as zero. activation, % at 10 µM. actives 64% (n = 1,000). AID 463112; in the data active = activation above about 33%;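 also: 0% = DMSO wells and 100% = tunicamycin 10 µg/mL wells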
TMEM16A reconf: TMEM16A (mouse) chloride channel inhibition, re-confirmation; shares compounds with ANO1 block; HEK293 TMEM16A/YFP-H148Q, iodide quench fluorescence; ionomycin added to raise cell calcium; inhibition, % at 10 µM; actives 39% (n = 2,300);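 active = mean duplicate percent inhibition, scaled so buffer wells are 0 and the reference blocker 100, over three buffer SD above buffer mean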
TMEM16A Ca cntr: alters calcium mobilization in TMEM16A HEK293 cells, counter-screen | calcium response (% of ionomycin), % at 10 µM | AID 652231 | actives 2% (n = 2,300) | TMEM16A/YFP HEK293, Fluo4 calcium mobilization | shares compounds with ANO1 block;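 active = duplicate-averaged calcium signal over 20% of the ionomycin maximum, relative to buffer baseline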;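 also: each well's signal is peak minus trough fluorescence divided by its pre-addition baseline; 0% = buffer wells and 100% = ionomycin wells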
YFP-HEK293 quench: parental YFP-HEK293 iodide quench counter-screen activity; shares compounds with ANO1 block; ionomycin; YFP ratio F(max-min)/F0 at 10 µM; 2,300 tested, under 10 active; AID 652233;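 active = yellow fluorescent protein signal ratio exceeding the buffer control mean by over 5 SD of those controls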;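 also: ratio is mean of duplicate wells from kinetic YFP trace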
ClC-1 rat inh: rat ClC-1 inhibition, TMEM16A specificity screen. shares compounds with ANO1 block. CHO ClC-1-YFP, iodide influx fluorescence quench; iodide control reads 0, buffer control 100. ratio percent, % at 10 µM. 2,300 tested, under 10 active. AID 652236;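 active = duplicate-mean ratio percent above the mean of iodide-only control wells, which defines zero, plus 5 of their SD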;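 also: higher percent means stronger block of ClC-1 iodide influx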
Target sequence (P35524 whole entry, looked up): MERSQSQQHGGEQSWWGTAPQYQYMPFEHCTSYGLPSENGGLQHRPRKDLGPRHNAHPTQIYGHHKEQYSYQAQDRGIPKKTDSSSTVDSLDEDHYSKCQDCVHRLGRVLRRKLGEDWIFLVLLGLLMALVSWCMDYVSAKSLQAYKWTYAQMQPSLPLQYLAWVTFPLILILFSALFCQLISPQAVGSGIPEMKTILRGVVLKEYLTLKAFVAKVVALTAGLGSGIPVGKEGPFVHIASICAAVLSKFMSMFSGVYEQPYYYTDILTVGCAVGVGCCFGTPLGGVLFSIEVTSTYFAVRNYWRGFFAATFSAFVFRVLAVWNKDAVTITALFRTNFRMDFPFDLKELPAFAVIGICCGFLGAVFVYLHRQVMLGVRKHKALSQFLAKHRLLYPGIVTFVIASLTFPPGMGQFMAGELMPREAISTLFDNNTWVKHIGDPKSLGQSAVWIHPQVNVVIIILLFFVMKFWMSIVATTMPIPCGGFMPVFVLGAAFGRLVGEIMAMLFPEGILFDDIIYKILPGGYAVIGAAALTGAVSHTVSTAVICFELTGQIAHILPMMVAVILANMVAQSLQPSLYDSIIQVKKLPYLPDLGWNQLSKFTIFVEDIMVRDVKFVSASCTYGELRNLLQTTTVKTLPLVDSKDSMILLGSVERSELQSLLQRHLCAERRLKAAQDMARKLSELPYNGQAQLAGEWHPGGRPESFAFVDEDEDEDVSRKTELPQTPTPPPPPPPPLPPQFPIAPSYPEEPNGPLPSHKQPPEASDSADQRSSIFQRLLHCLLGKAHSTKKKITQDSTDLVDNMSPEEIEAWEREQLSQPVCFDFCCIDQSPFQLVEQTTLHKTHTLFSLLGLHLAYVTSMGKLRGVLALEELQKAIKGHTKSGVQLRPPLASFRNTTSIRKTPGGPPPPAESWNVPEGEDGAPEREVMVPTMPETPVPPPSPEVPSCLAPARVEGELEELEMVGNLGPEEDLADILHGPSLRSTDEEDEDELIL
* marks the source's active call; other numbers are inactive results; i = inactive; nt = not tested or not shown. A selection: hits, their analogues and other compounds. The true share with any hit is near 4.2%.

SMILES	CHOP inh	ANO1 block	Hep lipid drop	TMEM16A act	UPR CHOP act	XBP1 UPR activ	UPR CHOP confirm	others
CS(=O)(=O)N(CC(=O)Nc1ccc(S(=O)(=O)N2CCCC2)cc1)c1ccccc1	2	i	1	i	-1	-4	nt
COc1ccccc1-c1cc(C(F)(F)F)nc(S(=O)(=O)CCCC(=O)NCc2ccc(F)cc2)n1	100*	i	2	i	124*	-1	271*	CHOP inh conf=-95
COc1ccc(-c2cc(C(F)F)n3ncc(C(=O)n4ccnc4C)c3n2)cc1	-324	i	19	i	131*	-4	135*
COc1cccc(C(=O)NC(=S)Nc2ccc3c4c(cccc24)CC3)c1	11	i	nt	i	2	-2	nt	TMEM16A reconf=i;TMEM16A Ca cntr=i;YFP-HEK293 quench=-0.52;ClC-1 rat inh=-6
CC[C@@H]1CC=C[C@H]2[C@H]1C(=O)N(Cc1ccccc1)[C@H]2c1ccoc1	101*	100*	-34	i	19	-2	nt	CHOP inh conf=137*;TMEM16A reconf=44%*;TMEM16A Ca cntr=i;YFP-HEK293 quench=-1.2;ClC-1 rat inh=-8
Cc1ccc2oc(Nc3nc(-c4ccccc4)cc(=O)[nH]3)nc2c1	101*	nt	-100	nt	364*	28	423*
O=C(Nc1cccc(F)c1)N(Cc1ccc(Cl)cc1)CC(O)C(F)(F)F (stereo not given)	109*	100*	-12	i	0	-1	nt	CHOP inh conf=104*;TMEM16A reconf=78%*;TMEM16A Ca cntr=i;YFP-HEK293 quench=-0.89;ClC-1 rat inh=-19
CC(C)Cn1c(N)c(C(=O)COC(=O)CC23CC4CC(CC(C4)C2)C3)c(=O)n(C)c1=O	98*	25*	-14	i	4	2	nt	CHOP inh conf=90*;TMEM16A reconf=34%*;TMEM16A Ca cntr=i;YFP-HEK293 quench=-0.81;ClC-1 rat inh=-10
CN(CC(=O)Nc1ccc(OC(F)(F)F)cc1)C(=O)Cc1c(Cl)cccc1Cl	nt	i	-2	i	1	0	nt
C/C(=N\NC(=O)c1ccncc1)c1cc2ccccc2o1	9	i	9	i	115*	2	1
COCCN(C(=O)CCC(=O)Nc1cc(C)on1)C(C(=O)NC1CCCC1)c1ccc(C(C)C)cc1 (stereo not given)	nt	i	11	i	2	1	nt
COc1ccc(C(=O)N/N=C(\C)c2ccccn2)cc1OC	nt	i	-87	i	355*	5	284*
CCOC(=O)c1cnc(-n2nc(C)cc2C)nc1NC1CCCC1	27	25*	-44	i	64*	19	20	TMEM16A reconf=54%*;TMEM16A Ca cntr=i;YFP-HEK293 quench=-0.95;ClC-1 rat inh=-38
Cn1c(=O)c2ncn(CC(=O)Nc3ccc(N4CCOCC4)cc3)c2n(C)c1=O	12	i	10	i	-2	0	nt
COc1ccc(-c2noc(CCC(=O)O)n2)cc1	17	i	-6	i	4	-3	nt
COc1cc(/C=C2\COC/C(=C\c3ccc(O)c(OC)c3)C2=O)ccc1O	41	i	4	i	140*	-6	112*
CN(C)c1ccc(N=C/C=C2\N(C)c3ccccc3C2(C)C)cc1	-31	i	nt	i	4	-1	nt	TMEM16A reconf=i;TMEM16A Ca cntr=i;YFP-HEK293 quench=-0.52;ClC-1 rat inh=46
COc1cc(/C=C(/C(=O)c2cccs2)c2nc3ccccc3[nH]2)cc(OC)c1O	-90	i	4	i	126*	8	161*
CC(C)c1nnc(NC(=O)CCS(=O)(=O)c2nc(-c3cccs3)cc(C(F)(F)F)n2)s1	108*	i	nt	i	74*	-6	48*	CHOP inh conf=-38
C=CCNC(=S)NNc1nc(N2CCCC2)nc(N2CCCC2)n1	nt	i	nt	i	0	-7	nt
O=C(O)CC(CC(=O)NCC(O)c1ccccc1)c1ccccc1 (stereo not given)	nt	i	-8	i	0	-2	nt
COc1cc(/C=C/[N+](=O)[O-])ccc1OC(=O)c1cc2ccccc2oc1=O	nt	i	8	i	120*	-10	-4
Cc1ccc(C)c(-n2nnnc2Sc2nnnn2-c2ccccc2)c1	nt	i	nt	i	6	-3	nt	CHOP inh conf=24
Cc1ccc(NC(=O)c2ccc(Cl)c(N3C(=O)C=CC3=O)c2)cc1	43	i	nt	i	88*	-4	3
COc1ccccc1-c1cc(C(F)(F)F)nc(S(C)(=O)=O)n1	112*	i	1	i	136*	-5	266*	CHOP inh conf=-336
SMILES	CHOP inh	ANO1 block	Hep lipid drop	TMEM16A act	UPR CHOP act	XBP1 UPR activ	UPR CHOP confirm	others
O=C(NCc1ccc(Cl)cc1)c1ccc2nc[nH]c2c1	14	nt	-1	i	nt	nt	nt
NC(=O)c1nn(CC(=O)Nc2cccc(S(=O)(=O)N3CCCC3)c2)c(=O)c2ccccc12	nt	nt	nt	i	0	-3	nt
Cc1ccc(S(=O)(=O)N2[C@@H](c3ccc(C(C)C)cc3)C(C(=O)O)=C[C@H]2C(C)(C)C)cc1	nt	nt	nt	nt	3	-1	nt
O=C(c1ccc(S(=O)(=O)Nc2ccccc2)cc1)N1CCC1	nt	i	nt	i	0	-2	nt
CCN(CC)CCNC(=O)C(=O)NCC1OCCN1C(=O)c1ccc2c(c1)OCO2 (stereo not given)	18	i	18	nt	1	0	nt
Cc1ccc2nc(Cl)c3nnnn3c2c1	105*	i	-3	i	139*	-7	-7
CCN/C=C(\C#N)S(=O)(=O)c1ccc(Br)cc1	6	i	-7	i	1	-1	nt
CC(C)n1c2ccccc2c2cc([N+](=O)[O-])ccc21	42	i	-26	i	0	-2	nt
COc1ccc(-n2nc(C(=O)NCC(=O)NCc3cccc(F)c3)c3ccccc3c2=O)cc1Cl	nt	i	7	i	0	3	nt
Cn1cccc1/C=C1/SC(=S)N(CC(=O)O)C1=O	0	i	14	i	-2	1	nt	TMEM16A reconf=i;TMEM16A Ca cntr=i;YFP-HEK293 quench=-0.69;ClC-1 rat inh=-8
Cc1[nH]c2ccccc2c1CN1CCN(c2ccccn2)CC1	-32	i	-55	i	50*	25	8
Cc1ccc(-c2nc(NC(=O)c3nn(C)cc3[N+](=O)[O-])sc2C)cc1C	38	i	7	i	65*	13	68*
Cc1cc(C)c(C#N)c(Sc2ccc(N)cc2)n1	23	i	2	i	0	1	nt
